Experimental data taken from ChEMBL document CHEMBL4229488, “Secondary carbamate linker can facilitate the sustained release of dopamine from brain-targeted prodrug” (Bioorg Med Chem Lett, 2018).

Tests used:
[1] = target: T1, Large neutral amino acids transporter small subunit 1 (Homo sapiens, UniProt Q01650); test: Drug uptake in human MCF7 cells assessed as LAT1-mediated drug transportation rate at 25 to 50 uM after 10 mins by LC-MS analysis; assay type: ADME, cell-based; conditions: mcf7, 10 min
T1 sequence (Q01650 whole entry): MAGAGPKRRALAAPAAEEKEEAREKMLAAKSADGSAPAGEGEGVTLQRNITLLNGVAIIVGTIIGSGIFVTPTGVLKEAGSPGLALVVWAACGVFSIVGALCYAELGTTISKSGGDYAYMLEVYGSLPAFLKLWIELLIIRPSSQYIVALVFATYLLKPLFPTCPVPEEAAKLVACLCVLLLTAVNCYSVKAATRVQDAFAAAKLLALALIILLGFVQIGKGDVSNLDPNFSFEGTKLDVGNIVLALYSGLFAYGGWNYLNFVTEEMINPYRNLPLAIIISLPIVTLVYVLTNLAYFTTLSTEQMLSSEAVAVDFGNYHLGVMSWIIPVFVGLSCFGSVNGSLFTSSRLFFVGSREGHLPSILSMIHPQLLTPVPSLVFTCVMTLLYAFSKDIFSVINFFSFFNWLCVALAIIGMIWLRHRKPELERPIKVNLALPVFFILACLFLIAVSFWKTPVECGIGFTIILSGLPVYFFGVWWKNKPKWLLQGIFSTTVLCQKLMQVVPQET

[2] = target: T1, Large neutral amino acids transporter small subunit 1; test: Inhibition of LAT1-mediated [14C]-L-leucine uptake in human MCF7 cells after 5 mins by liquid scintillation counting method; assay type: cell-based
[3] = Stability in 10% rat liver homogenates assessed as parent compound remaining after 6 hrs by HPLC analysis; assay type: ADME, tissue-based; conditions: for remaining at 6 h: 10% rat liver homogenate, read-out: Stability
Method in brief: (§1)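 Conversion of the compound was followed at 37 °C in 10% rat liver homogenate. The intact parent was tracked over time up to 6 h, and half-life or the percentage remaining at 6 h was taken from this.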

[4] = Stability in 75% rat plasma assessed as parent compound remaining after 6 hrs by HPLC analysis; assay type: ADME, cell-free; conditions: read-out: Stability
Method in brief: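 Incubated at 37 °C in 75% rat plasma, alongside isotonic Tris-HCl buffer (pH 7.4) and 10% rat liver homogenate. The read-out was the percentage of intact parent compound after 6 h, taken as conversion to dopamine.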

[5] = Stability in pH 7.4 isotonic tris buffer assessed as parent compound remaining after 6 hrs by HPLC analysis; assay type: physicochemical; conditions: read-out: Stability
Method in brief: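 Chemical hydrolysis was run at 37 °C in isotonic Tris-HCl buffer at pH 7.4. The percentage of intact parent was measured after 6 h.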

[6] = Half-life in human in presence of COMT inhibitor entacapone; assay type: ADME, organism-based; conditions: in vivo
[7] = Half-life in human in presence of AADC inhibitor carbidopa; assay type: ADME, organism-based; conditions: in vivo
[8] = Half life in 10% rat liver homogenate by HPLC method; assay type: ADME, tissue-based; method in brief: as §1
[9] = target: T1, Large neutral amino acids transporter small subunit 1; test: Drug uptake in human MCF7 cells assessed as LAT1-mediated drug transportation rate at 3.125 to 100 uM after 10 mins by LC-MS analysis; assay type: ADME, cell-based; conditions: mcf7, 10 min

Row | IC50 [2] | inhibition [2] | remaining at 6 h [5] | half-life [6] | half-life [7] | half-life [8] | Stability ([3]; tissue homogenate, 6 h) | Vmax [9] | Compound | Vmax [1] | remaining at 6 h [3] | remaining at 6 h [4]
1 | 32.4 µM | Dose-dependent effect | 83.2 to 83.7% | – | – | – | – | – | Cl.NC(Cc1cccc(C(=O)NCCc2ccc(O)c(O)c2)c1)C(=O)O (stereo not given) | < 3 pmol/mg/min | 47.7 to 51.9% | 57.4 to 62.7%
2 | 100 µM | Dose-dependent effect | 99.8 to 103% | 30 to 90 min | 60 min | 15.5 min | Unstable | 2.6 nmol/mg/min | N[C@@H](Cc1ccc(O)c(O)c1)C(=O)O [LEVODOPA] | – | – | –

Row | Compound | IC50 [2] | inhibition [2] | remaining at 6 h [5] | half-life [6] | half-life [7] | half-life [8] | Stability ([3]; tissue homogenate, 6 h) | Vmax [9] | Vmax [1] | remaining at 6 h [3] | remaining at 6 h [4]
3 | Cl.N[C@@H](Cc1ccc(OC(=O)NCCc2ccc(O)c(O)c2)cc1)C(=O)O | 27.7 µM | Dose-dependent effect | 78.1 to 93.1% | – | – | – | – | – | < 3 pmol/mg/min | 63.2 to 66.5% | 40.5 to 60.5%
